Measured values reported in the RNAGym collection of RNA variant scans (doi:10.1038/s41586-018-0170-7).

B1: tRNA (parent)
chain: GUUCCGUUGGCGUAAUGGUAACGCGUCUCCCUCCUAAGGAGAAGACUGCGGGUUCGAGUCCCGUACGGAACG

Variants of: B1
Assay: yeast fitness, log relative to wild type (ln ratio); higher = fitter; tRNA-Arg(CCU), competitive growth, 37 C, 1 M NaCl
In short: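 In BY4742 missing the chromosomal gene, a combinatorial tRNA-Arg(CCU) variant library was maintained on a HIS3 centromeric plasmid. Selection ran ~6.5 generations (~26.5 h) in SC-HIS 1M NaCl at 37 °C, following 4 generations in SC-HIS at 30 °C, with three outputs per input and variant counts by 125 bp paired-end Illumina sequencing. Fitness is the natural log of a genotype's generations relative to the wild type's, with generations taken as inverse-variance-weighted, OD-scaled log2 output/input frequency.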

Row | Variant | yeast fitness (ln)
1 | U2G G6U C46U C66U A69G A70G | -0.162
2 | U2G G6U C46U C66U A69G A70U | -0.264
3 | U2G G6U C27U A69G A70G C71U | -0.363
4 | U2G G6U A43C C66A C71U | -0.324
5 | U2G G6U C27U C46U A69G A70G | -0.191
6 | U2G G6U C27U C46U A69G A70U | -0.153
7 | U2G G6U C27U C46U C66U A69G | -0.258
8 | U2G G6U C66U A70G C71U | -0.151
9 | U2G G6U A43C C66A A70G | -0.137
10 | U2G G6U A43C C66A A70U | -0.0132
11 | U2G G6U C27U C46U C66U A70U C71U | -0.312
12 | U2G G6U C27U A43C A70G C71U | -0.329
13 | U2G G6U A43C C66A A70G C71U | -0.265
14 | U2G G6U C66A A69G A70G C71U | -0.158
15 | U2G G6A C46U C66U C71U | -0.082
16 | G6A A43C C46U A69G C71U | -0.171
17 | U2G G6U C46U A70U C71U | -0.461
18 | U2G G6U A43C C66A A69G A70G C71U | -0.315
19 | U2G G6U C46U A69G | -0.157
20 | U2G G6U C27U A43C C66A A70U | -0.0378
21 | U2G G6U C27U A43C C66A A70G | -0.214

Row | Variant | yeast fitness (ln)
22 | U2G G6U C27U C46U C66A A70U | -0.0141
23 | U2G G6U C27U C46U C66A A70G | -0.376
24 | U2G G6U C27U C66U A69G A70U C71U | -0.439
25 | U2G G6U C46U C66A A69G A70U C71U | -0.646
26 | U2G G6U A43C C71U | -0.17
27 | U2G G6U C46U A70G C71U | -0.165
28 | U2G G6U C27U C66A A70U C71U | -0.275
29 | U2G G6U C27U A70U C71U | -0.227
30 | G6A | -0.0301
31 | U2G G6U C27U C46U C66U A70G C71U | -0.261
32 | U2G G6U C27U C66U C71U | -0.31
33 | U2G G6U C46U C66A A70U C71U | -0.0156
34 | U2G G6A C66U A70G C71U | -0.253
35 | G6A A43C C46U A69G A70U C71U | -0.493
36 | U2G G6U C27U C66A A69G A70U | -0.0809
37 | U2G G6U C27U C66A A69G A70G | -0.145
38 | U2G G6A C46U C66U A70G C71U | -0.35
39 | U2G G6U C27U A43C A70U C71U | -0.324
40 | U2G G6U C46U C71U | -0.134
41 | G6A A43C C46U C66U | -0.00855
42 | G6A A43C C46U C66A | -0.0495

Row | Variant | yeast fitness (ln)
43 | U2G G6U C46U A69G C71U | -0.129
44 | U2G G6U C27U C46U C66U C71U | -0.246
45 | U2G G6U C27U C46U C66A A69G A70G | -0.214
46 | U2G G6U C27U C46U C66A A69G A70U | -0.0283
47 | U2G G6U A43C C46U C66A A70G C71U | -0.174
48 | U2G G6U A70U | -0.0383
49 | U2G G6U A70G | -0.0649
50 | U2G G6U C27U A43C C66U A70U C71U | -0.441
51 | U2G G6U C66A A69G C71U | -0.101
52 | U2G G6U C27U C46U A69G C71U | -0.205
53 | U2G G6A C66A A69G A70U | -0.0595
54 | U2G G6U C46U | -0.0208
55 | G6A A43C A69G A70G C71U | -0.305
56 | U2G G6U C27U C71U | -0.218
57 | U2G G6U A43C C46U A69G C71U | -0.221
58 | U2G G6A C66U A69G A70U C71U | -0.641
59 | U2G G6U A43C A69G A70G C71U | -0.28
60 | U2G G6U A43C C66U A70U C71U | -0.464
61 | U2G G6U C27U A43C C46U C66A A70G C71U | -0.197
62 | U2G G6U C27U C46U C66U A69G A70G C71U | -0.356
63 | U2G G6U C27U A70G C71U | -0.285

Row | Variant | yeast fitness (ln)
64 | U2G G6U C27U A43C C46U A70U | -0.156
65 | U2G G6U C27U A43C C46U A70G | -0.208
66 | U2G G6U C27U A43C C66A A70U C71U | -0.445
67 | U2G G6U C27U A43C C46U A69G A70G C71U | -0.33
68 | U2G G6A C66A A70G | -0.0981
69 | U2G G6A C66A A70U | -0.178
70 | U2G G6U C27U A43C C46U A69G | -0.199
71 | U2G G6U C27U C46U | -0.1
72 | U2G G6U C66A A69G A70U | -0.000141
73 | U2G G6U C66A A69G A70G | -0.25
74 | U2G G6A C66U A69G C71U | -0.217
75 | U2G G6U C27U A43C C66U A69G | -0.31
76 | U2G G6U A43C C66A | -0.122
77 | U2G G6U C27U A43C C46U A69G C71U | -0.336
78 | G6A A43C C46U C66U A69G A70G | -0.233
79 | G6A A43C C46U C66U A69G A70U | -0.159
80 | U2G G6U C27U A43C C46U A70U C71U | -0.228
81 | U2G G6U | -0.0233
82 | U2G G6U C27U A43C C66U A69G A70U C71U | -0.411
83 | U2G G6U A69G A70U C71U | -0.26
